Bioassay records from PubChem.
A1 apoptosis 2 – compounds inhibiting A1, read as caspase activation | caspase activation, % (no concentration beside the values) | 24,000 tested, under 10 active | MEF A1-2A-BIM cells, caspase-Glo luminescence, 3 h; percent of clofoctol response, DMSO zero; in the data active = caspase activation above about 5.9%
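Material: mouse embryonic fibroblasts co-expressing A1 and BIM (A1-2A-BIM), primed for A1 dependence / Quantity: 2500 cells/well / Buffer or medium: RPMI-1640 growth medium with 10% FBS / Doses: 50 nL compound per well, pinned / Schedule: 3 h compound exposure at 37 °C / Signal: Caspase-Glo luminescence (DEVD substrate) / Measure: Caspase-3/7 activation, seen as rise in luminescence signal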
T cruzi intra – blocks T. cruzi growth inside host cells; AID 651903; intracellular Trypanosoma cruzi in host cells, plate reader; activity score (inhibition), % at 5.01 µM; hit rate 4.9% among 22,000; in the data active = activity score above about 55%;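 note: parasites and compound incubated about four days before reading; 0% = median of neutral control wells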
INS-1E ATP HTS – INS-1E beta cell protection from cytokine death. INS-1E cytokine-induced death, ATP luminescence, 48 h; normalised: neutral wells 0, positive control 100. protection from cytokine-induced ATP loss, % at 10 µM. hit rate 0.1% among 20,000. AID 488910;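 active = mean replicate protection from cytokine-induced ATP loss at least 50% and at least 75% of replicates each reaching 50%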
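Material: INS-1E rat cells; Quantity: 8000 cells/well; Buffer or medium: phenol-red-free RPMI with 5% fetal bovine serum; Probe or stimulus: cytokine cocktail of IFN-γ, TNF-α and IL-1β; Compound dosing: single test concentration per compound, delivered by pin transfer; Incubation: 48 h co-treatment, 10 min post-lysis read; Signal: CellTiter-Glo luminescence.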
* = called active by the depositor; · = no result shown. The full list was thinned out, with hits kept by preference.

SMILES | A1 apoptosis 2 | T cruzi intra | INS-1E ATP HTS
C[C@@H]1CCCCO[C@H](CN(C)C(=O)Nc2ccc(C(F)(F)F)cc2)[C@H](C)CN([C@H](C)CO)C(=O)c2cc(NC(=O)C3CCCCC3)ccc2O1 | -1 | · | ·
COc1cccc(S(=O)(=O)N(C)C[C@@H]2Oc3ncc(-c4cccc(C(F)(F)F)c4)cc3C(=O)N([C@H](C)CO)C[C@@H]2C)c1 | · | 57* | ·
C[C@H](CO)N1C[C@H](C)[C@@H](CN(C)Cc2ccc(-c3ccccc3)cc2)Oc2ccc(NC(=O)Nc3ccc(C(F)(F)F)cc3)cc2CC1=O | 0 | · | ·
Cc1cc(C(=O)Nc2cccc3c2O[C@@H](CN(C)C(=O)NC(C)C)[C@H](C)CN([C@H](C)CO)C3=O)n(C)n1 | -1 | -19 | 8
C[C@H]1CN([C@@H](C)CO)C(=O)Cc2cc(N(C)C)ccc2O[C@@H]1CN(C)Cc1ccc(Cl)c(Cl)c1 | · | 72* | -8
O=C(CCCCC(=O)N/N=C\c1ccc2c(c1)Cc1ccccc1-2)NO | · | 17 | 94*
COc1ccc(NC(=O)Nc2ccc3c(c2)CC(=O)N([C@H](C)CO)C[C@H](C)[C@H](CN(C)Cc2ccc(Cl)c(Cl)c2)O3)cc1 | 2 | 2 | -18
C[C@H]1CN([C@@H](C)CO)C(=O)Cc2cc(NC(=O)Nc3ccc(F)cc3)ccc2O[C@H]1CN(C)Cc1ccc(-c2ccccc2)cc1 | 1 | 22 | -44
CN(C)CCCOc1ccc(/C=N/NC(=O)c2ccccn2)cc1 | -5 | 21 | 5
C[C@H]1CN([C@@H](C)CO)C(=O)Cc2cc(N(C)C)ccc2O[C@@H]1CN(C)Cc1ccc2c(c1)OCO2 | · | 64* | -5
COc1ccc(S(=O)(=O)N(C)C[C@@H]2Oc3ccc(NC(=O)Nc4ccc(C(F)(F)F)cc4)cc3CC(=O)N([C@@H](C)CO)C[C@H]2C)cc1 | 0 | · | ·
O=C(NO)c1cccc(C(=O)N/N=C/c2cc(O)ccc2O)c1 | -1 | 27 | 21
C[C@H](CO)N1C[C@H](C)[C@@H](CN(C)CC2CCCCC2)Oc2c(NC(=O)Nc3ccc(C(F)(F)F)cc3)cccc2C1=O | 0 | 69* | -71
Cc1ccc(S(=O)(=O)Nc2ccc3c(c2)CC(=O)N([C@H](C)CO)C[C@@H](C)[C@H](CN(C)Cc2ccc(-c4ccccc4)cc2)O3)cc1 | 1 | 54 | -16
C[C@@H]1CN([C@@H](C)CO)C(=O)Cc2cc(N(C)C)ccc2O[C@@H]1CN(C)Cc1ccc(Cl)c(Cl)c1 | -1 | 43 | -17
CCO[C@H]1OC(C(=O)NC2CC2)=C[C@@H](C(C)(C)C)[C@@H]1CCCO | 0 | · | ·
C[C@H]1CN([C@@H](C)CO)C(=O)c2cc(NS(=O)(=O)c3ccccc3)ccc2O[C@H]1CN(C)S(=O)(=O)c1ccc(Cl)cc1 | 2 | -7 | 0
C[C@H](CO)N1C[C@H](C)[C@H](CN(C)CC2CCCCC2)Oc2ccc(NC(=O)Nc3ccc(C(F)(F)F)cc3)cc2C1=O | -1 | 62* | -45
C[C@H](CO)N1C[C@H](C)[C@H](CN(C)S(=O)(=O)c2cccc(F)c2)Oc2ncc(C#Cc3ccc(C(F)(F)F)cc3)cc2C1=O | 0 | 85* | ·
COC(=O)CCCCCCC(=O)N/N=C/c1c(CO)cnc(C)c1O | -1 | -2 | 36
C[C@@H]1CN([C@H](C)CO)C(=O)c2cccc(NC(=O)Nc3cccc4ccccc34)c2O[C@@H]1CN(C)Cc1ccc2c(c1)OCO2 | -1 | -13 | -17
O=C(CCCCCCC(=O)Nc1ccccc1O)N/N=C/c1ccc(O)cc1O | · | 9 | 8
C[C@H](CO)N1C[C@H](C)[C@H](CN(C)S(=O)(=O)c2cccs2)OCCCC[C@H](C)Oc2ccc(NC(=O)c3ccncc3)cc2C1=O | 1 | · | ·
COc1ccc(C#Cc2cnc3c(c2)C(=O)N([C@H](C)CO)C[C@H](C)[C@H](CN(C)C)O3)cc1OC | 0 | 83* | ·
C[C@H]1CN([C@@H](C)CO)C(=O)Cc2cc(NS(=O)(=O)c3ccccc3)ccc2O[C@@H]1CN(C)Cc1ccc(-c2ccccc2)cc1 | · | 75* | -14
SMILES | A1 apoptosis 2 | T cruzi intra | INS-1E ATP HTS
COC(=O)CCCCCCC(=O)N/N=C/c1cc(Br)cs1 | 1 | -17 | 3
COCC1=C([C@H](O)CCc2ccccc2)[C@H](CO)[C@@H]2C(=O)N(Cc3ccccc3)C(=O)[C@@H]2C1 | -1 | · | ·
C[C@@H]1CN([C@H](C)CO)C(=O)Cc2cc(NC(=O)Nc3ccc(F)cc3)ccc2O[C@H]1CN(C)Cc1ccc(C(=O)Nc2ccccc2N)cc1 | · | 33 | 1
O=C(N/N=C/c1cn(Cc2ccccc2)c2ccccc12)c1ccccc1O | · | -26 | -10
CC1(C)C[C@H]2C[C@H]3C(Br)=CC2(CO1)C(=O)[C@]31CO1 | 2 | · | ·
C[C@@H]1CN([C@H](C)CO)C(=O)CCCn2cc(nn2)CO[C@H]1CN(C)Cc1cccc(C(=O)O)c1 | 0 | -22 | ·
O=C(NO)c1ccc(C(=O)N/N=C/c2ccc(Br)s2)cc1 | · | -11 | 18
Cc1ccc(S(=O)(=O)Nc2ccc3c(c2)CC(=O)N([C@@H](C)CO)C[C@@H](C)[C@@H](CN(C)Cc2ccc(C(F)(F)F)cc2)O3)cc1 | 0 | 64* | -31
C=C(C)[C@@H]1CC=C(/C=N/NC(=O)CCCCCCC(=O)OC)CC1 | 0 | 8 | -5
Cc1noc(C)c1NC(=O)N(C)C[C@H]1Oc2c(NC(=O)NC3CCCCC3)cccc2C(=O)N([C@@H](C)CO)C[C@H]1C | 2 | -11 | 3
Cc1ccc(S(=O)(=O)Nc2ccc3c(c2)CC(=O)N([C@@H](C)CO)C[C@@H](C)[C@@H](CN(C)Cc2ccc(-c4ccccc4)cc2)O3)cc1 | -1 | 71* | -9
CCn1c2ccccc2c2cc(/C=N/NC(=O)c3ccccn3)ccc21 | -1 | 30 | -5
Cc1cc(C(=O)Nc2cccc3c2O[C@H](CN(C)C(=O)Nc2ccccc2)[C@@H](C)CN([C@@H](C)CO)C3=O)n(C)n1 | 0 | -41 | 4
C[C@@H]1CN([C@H](C)CO)C(=O)Cc2cc(N(C)C)ccc2O[C@@H]1CN(C)Cc1ccc(Oc2ccccc2)cc1 | -2 | 40 | -51
Cc1noc(C)c1S(=O)(=O)Nc1cccc2c1O[C@H](CN(C)S(=O)(=O)c1ccccc1)[C@H](C)CN([C@H](C)CO)C2=O | · | 65* | 9
C[C@@H]1CN([C@H](C)CO)C(=O)c2cccc(NC(=O)NC3CCCCC3)c2O[C@H]1CN(C)Cc1ccccc1 | -2 | 23 | 8
C[C@@H]1CN([C@H](C)CO)C(=O)c2cccc(NC(=O)Nc3ccc(C(F)(F)F)cc3)c2O[C@H]1CN(C)Cc1ccc(Cl)c(Cl)c1 | · | 87* | -36
C[C@H]1CN([C@@H](C)CO)C(=O)Cc2cc(NS(=O)(=O)c3ccccc3)ccc2O[C@@H]1CN(C)Cc1ccc(C(F)(F)F)cc1 | · | 67* | 11
C[C@H](CO)N1C[C@H](C)[C@@H](CN(C)Cc2ccc(C(=O)O)cc2)Oc2c(NC(=O)c3ccncc3)cccc2C1=O | 1 | -18 | 1
COc1cccc(S(=O)(=O)N(C)C[C@@H]2Oc3ncc(C#Cc4ccc(C(F)(F)F)cc4)cc3C(=O)N([C@H](C)CO)C[C@@H]2C)c1 | · | 89* | ·
